Experimental data from ChEMBL document CHEMBL4819003, “Optimization of novel oxidative DIMs as Nur77 modulators of the Nur77-Bcl-2 apoptotic pathway” (Eur J Med Chem, 2021).
Activity calls are given as the source filed them. The rule behind the calls is not given here.

Key:
[1] = Tmax in male Sprague-Dawley rat at 5 mg/kg, po measured for 36 hrs by LC-MS/MS analysis; type: ADME, organism-based; conditions: in vivo
How it was run: (§1)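 Sprague-Dawley rats (200–220 g), three males and three females per route group. Dosed 5 mg/kg orally or 0.5 mg/kg IV as a solution in DMSO/T-80/H2O (1:5:94 by volume). Heparinized blood was drawn from 5 min to 36 h after IV and 1–36 h after oral dosing. Plasma was protein-precipitated with methanol (2% HCl) plus carbamazepine internal standard and assayed by LC-MS/MS. Parameters were taken from concentration-time data; n = 3 per sex, mean ± SD.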

[2] = Clearance in female Sprague-Dawley rat at 0.5 mg/kg, iv measured for 36 hrs by LC-MS/MS analysis; type: ADME, organism-based; conditions: in vivo
[3] = Volume of distribution at steady state in male Sprague-Dawley rat at 0.5 mg/kg, iv measured for 36 hrs by LC-MS/MS analysis; type: ADME, organism-based; conditions: in vivo, read-out: Vdss; how it was run: as §1
[4] = AUC (0 to t) in male Sprague-Dawley rat at 0.5 mg/kg, iv measured for 36 hrs by LC-MS/MS analysis; type: ADME, organism-based; design: time 36 hrs, dose 0.5 mg/kg; conditions: in vivo
How it was run: (§2)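 Sprague-Dawley rats (200–220 g), three per sex per route, were dosed at 0.5 mg/kg IV or 5 mg/kg PO in DMSO/Tween-80/water (1:5:94). Heparinized blood was drawn from 5 min to 36 h after IV dosing and from 1 h to 36 h after oral dosing. Plasma was deproteinized with methanol (2% HCl) plus carbamazepine internal standard, measured by LC-MS/MS, and reported as mean ± SD.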

[5] = Volume of distribution at steady state in female Sprague-Dawley rat at 0.5 mg/kg, iv measured for 36 hrs by LC-MS/MS analysis; type: ADME, organism-based; conditions: in vivo; how it was run: as §1
[6] = Oral bioavailability in male Sprague-Dawley rat at 5 mg/kg measured for 36 hrs by LC-MS/MS analysis; type: ADME, organism-based; conditions: in vivo; how it was run: as §1
[7] = Tmax in female Sprague-Dawley rat at 5 mg/kg, po measured for 36 hrs by LC-MS/MS analysis; type: ADME, organism-based; conditions: in vivo; how it was run: as §1
[8] = Half life in male Sprague-Dawley rat at 0.5 mg/kg, iv measured for 36 hrs by LC-MS/MS analysis; type: ADME, organism-based; conditions: in vivo
[9] = Cmax in male Sprague-Dawley rat at 0.5 mg/kg, iv measured for 36 hrs by LC-MS/MS analysis; type: ADME, organism-based; design: route intravenous, dose 0.5 mg/kg, time 36 hrs; conditions: in vivo
[10] = AUC (0 to t) in male Sprague-Dawley rat at 5 mg/kg, po measured for 36 hrs by LC-MS/MS analysis; type: ADME, organism-based; design: dose 5 mg/kg, time 36 hrs; conditions: in vivo; how it was run: as §2
[11] = MRT(0 to t) in male/female Sprague-Dawley rat at 0.5 mg/kg, iv measured for 36 hrs by LC-MS/MS analysis; type: ADME, organism-based; conditions: in vivo
How it was run: (§3)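 Sprague-Dawley rats (200–220 g), four per route group (2 male, 2 female), given 0.5 mg/kg IV or 5 mg/kg orally in DMSO/T-80/H2O (1:5:94). Heparinized blood was sampled at 5 min–36 h after IV and at 0.5, 1, 3, 4, 6, 8, 10, 12, 24 and 36 h after oral dosing. Plasma was methanol (2% HCl)-precipitated with carbamazepine internal standard and quantified by LC-MS/MS. Parameters reported as mean ± SD.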

MDA-MB-231 = assay: Induction of apoptosis in human MDA-MB-231 cells assessed as PARP cleavage at 0.5 uM measured after 6 hrs by western blot assay; type: functional, cell-based
How it was run: (§4)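 Cells exposed to 0.5 µM for 6 h. Lysates resolved by SDS-PAGE and blotted to PVDF, blocked in 5% milk/TBST, probed with primary antibodies at 1:1000, ECL detection. Apoptosis scored as the densitometric ratio of cleaved PARP band to intact PARP band; mean ± SD, n = 3.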

[12] = MRT(0 to t) in male/female Sprague-Dawley rat at 5 mg/kg, po measured for 36 hrs by LC-MS/MS analysis; type: ADME, organism-based; conditions: both, in vivo; how it was run: as §3
SW-620 = assay: Induction of apoptosis in human SW-620 cells assessed as PARP cleavage at 0.5 uM measured after 6 hrs by western blot assay; type: functional, cell-based; how it was run: as §4
BT-549 = assay: Induction of apoptosis in human BT-549 cells assessed as PARP cleavage at 0.5 uM measured after 6 hrs by western blot assay; type: functional, cell-based; how it was run: as §4
[13] = target: T1, Nuclear receptor subfamily 4immunitygroup A member 1 (Homo sapiens, UniProt P22736); assay: Modulation of GFP-Nur77-LBD (unknown origin) transfected in human HEK293T cells co-transfected with Flag-tagged Bcl2 assessed as interaction of Nur77 with Bcl2 in mitochondria at 0.5 uM measured after 2 hrs by confocal microscopy; conditions: filed as modulator
How it was run: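 HEK293T cells were lipofectamine-cotransfected with Flag-Bcl-2 and GFP-Nur77 or GFP-Nur77-LBD, then given 0.5 μM compound for 2 h. Cells were fixed in 4% paraformaldehyde, permeabilised with 0.1% Triton X-100, blocked in 1% BSA and stained with anti-Flag plus DAPI. Mitochondrial colocalisation with Bcl-2 was read by confocal microscopy.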

[14] = Volume of distribution at steady state in male/female Sprague-Dawley rat at 0.5 mg/kg, iv measured for 36 hrs by LC-MS/MS analysis; type: ADME, organism-based; conditions: in vivo; how it was run: as §3
[15] = Selectivity index, ratio of IC50 for human NCM460 cells to IC50 for human HCT-116 cells; type: toxicity; conditions: NCM460 cells versus HCT-116 cells, read-out: Ratio IC50
[16] = Clearance in male/female Sprague-Dawley rat at 0.5 mg/kg, iv measured for 36 hrs by LC-MS/MS analysis; type: ADME, organism-based; conditions: both, in vivo
[17] = Selectivity index, ratio of IC50 for human MCF-10A cells to IC50 for human BT-549 cells
HCT-116 = assay: Induction of apoptosis in human HCT-116 cells assessed as PARP cleavage at 0.5 uM measured after 6 hrs by western blot assay; type: functional, cell-based; how it was run: as §4
[18] = Half life in male/female Sprague-Dawley rat at 5 mg/kg, po measured for 36 hrs by LC-MS/MS analysis; type: ADME, organism-based; conditions: both, in vivo
[19] = Selectivity index, ratio of IC50 for human NCM460 cells to IC50 for human SW-620 cells
[20] = AUC (0 to t) in male/female Sprague-Dawley rat at 5 mg/kg, po measured for 36 hrs by LC-MS/MS analysis; type: ADME, organism-based; design: dose 5 mg/kg, time 36 hrs; conditions: both, in vivo
How it was run: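 Four Sprague-Dawley rats per route (2 male, 2 female; 200–220 g) received 0.5 mg/kg IV or 5 mg/kg PO in DMSO/Tween-80/water (1:5:94). Heparinized blood was taken at 5 min–36 h after IV dosing and at 0.5, 1, 3, 4, 6, 8, 10, 12, 24 and 36 h after oral dosing. Methanol (2% HCl) precipitation with carbamazepine internal standard preceded LC-MS/MS; values are mean ± SD.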

[21] = target: T1, Nuclear receptor subfamily 4immunitygroup A member 1; assay: Modulation of Myc-Nur77-LBD (unknown origin) transfected in human HEK293T cells assessed as induction of Myc-Nur77 mitochondrial targeting by measuring increase in Myc-Nur77 accumulation in mitochondria at 0.5 uM measured after 2 hrs by Mito-tracker dye based confocal microscopy method; conditions: filed as modulator
How it was run: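 HEK293T cells transfected with Myc-Nur77-LBD were given 0.5 μM compound for 2 h, stained with Mito-Tracker and immunostained. Nur77 mitochondrial localisation was visualised by confocal microscopy.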

T1 sequence (P22736 whole entry, the tested form may be a part): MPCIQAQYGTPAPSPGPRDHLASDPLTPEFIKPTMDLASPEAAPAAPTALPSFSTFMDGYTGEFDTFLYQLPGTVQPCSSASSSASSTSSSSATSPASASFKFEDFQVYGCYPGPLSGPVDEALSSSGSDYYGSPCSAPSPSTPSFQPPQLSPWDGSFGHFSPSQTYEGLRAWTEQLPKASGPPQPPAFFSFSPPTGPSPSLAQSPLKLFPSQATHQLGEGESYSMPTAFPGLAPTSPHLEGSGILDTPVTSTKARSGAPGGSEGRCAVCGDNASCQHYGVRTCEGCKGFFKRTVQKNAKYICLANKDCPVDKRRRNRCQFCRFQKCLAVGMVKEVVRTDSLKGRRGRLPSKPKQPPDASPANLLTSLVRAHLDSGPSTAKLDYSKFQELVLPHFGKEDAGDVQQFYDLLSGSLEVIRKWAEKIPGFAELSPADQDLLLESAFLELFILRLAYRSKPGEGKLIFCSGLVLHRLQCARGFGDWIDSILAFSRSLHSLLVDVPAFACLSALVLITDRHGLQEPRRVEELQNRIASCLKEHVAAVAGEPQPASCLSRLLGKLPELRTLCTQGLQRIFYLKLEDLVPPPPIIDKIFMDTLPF

Work on `CS(=O)(=O)[O-].FC(F)(F)c1ccc([C+](c2c[nH]c3ccccc23)c2c[nH]c3ccccc23)cc1` yielded a Tmax [1] of 5.33 h, a CL [2] of 4.67 mL/min/kg and a Vd [3] of 2.56 L/kg. For the same compound, the AUC(0-t) at 36 h [4] was 1120 ng·h/mL, the Vdss [5] was 2.38 L/kg and the bioavailability [6] was 20.1%. It also gave a Tmax [7] of 5.33 h, a half-life [8] of 4.05 h and a Cmax [9] of 880 ng/mL. It also gave an AUC(0-t) at 36 h [10] of 2250 ng·h/mL.

With `CS(=O)(=O)[O-].Cn1cc([C+](c2ccc(C(F)(F)F)cc2)c2c[nH]c3ccccc23)c2ccccc21` the MRT [11] was 0.56 h, the Activity (MDA-MB-231) was “Active” and the MRT last at 36 h [12] was 9.59 h. The Activity (SW-620) was “Active”, the Activity (BT-549) was “Active” and the Activity [13] was “Active”. For the same compound, the Vdss [14] was 3.69 L/kg, the selectivity ratio [15] was 50 and the clearance [16] was 17 mL/min/kg. For the same compound, the “Ratio IC50” value [17] was 40, the Activity (HCT-116) was “Active” and the half-life [18] was 4.49 h. The “Ratio IC50” value [19] was 50, the AUC(0-t) at 36 h [20] was 734 ng·h/mL and the Activity [21] was “Active”.
